Reference: article PMC12782866 (Biomolecules & Therapeutics, 2025)
Entries after “also recorded” stand apart in the source; their conditions may differ.

How the values were obtained:
[1] = Comparative 14-day repeated-dose toxicity study with BAY964; type: in vivo, male ICR mice; conditions: for exposure multiple: reference not defined
Procedure, shortened: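 Male ICR mice were dosed orally once daily for 14 days under GLP. Prodrug arm: 30, 100 or 300 mg/kg in 0.1% kolliphor EL (vehicle n=6; dose groups 6 main + 3 TK). Comparator arm: 30-1000 mg/kg, with 30 mg/kg given only as single-dose TK. Endpoints were clinical signs, body weight, food/water intake, haematology, serum chemistry, organ weights and H&E histopathology. TK was sampled on days 1 and 14.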

[2] = biological target: hERG channel (Homo sapiens, UniProt Q12809); assay: hERG channel inhibition, in vitro; type: biochemical; conditions: read-out: hERG IC50
hERG channel, sequence (Q12809 whole entry): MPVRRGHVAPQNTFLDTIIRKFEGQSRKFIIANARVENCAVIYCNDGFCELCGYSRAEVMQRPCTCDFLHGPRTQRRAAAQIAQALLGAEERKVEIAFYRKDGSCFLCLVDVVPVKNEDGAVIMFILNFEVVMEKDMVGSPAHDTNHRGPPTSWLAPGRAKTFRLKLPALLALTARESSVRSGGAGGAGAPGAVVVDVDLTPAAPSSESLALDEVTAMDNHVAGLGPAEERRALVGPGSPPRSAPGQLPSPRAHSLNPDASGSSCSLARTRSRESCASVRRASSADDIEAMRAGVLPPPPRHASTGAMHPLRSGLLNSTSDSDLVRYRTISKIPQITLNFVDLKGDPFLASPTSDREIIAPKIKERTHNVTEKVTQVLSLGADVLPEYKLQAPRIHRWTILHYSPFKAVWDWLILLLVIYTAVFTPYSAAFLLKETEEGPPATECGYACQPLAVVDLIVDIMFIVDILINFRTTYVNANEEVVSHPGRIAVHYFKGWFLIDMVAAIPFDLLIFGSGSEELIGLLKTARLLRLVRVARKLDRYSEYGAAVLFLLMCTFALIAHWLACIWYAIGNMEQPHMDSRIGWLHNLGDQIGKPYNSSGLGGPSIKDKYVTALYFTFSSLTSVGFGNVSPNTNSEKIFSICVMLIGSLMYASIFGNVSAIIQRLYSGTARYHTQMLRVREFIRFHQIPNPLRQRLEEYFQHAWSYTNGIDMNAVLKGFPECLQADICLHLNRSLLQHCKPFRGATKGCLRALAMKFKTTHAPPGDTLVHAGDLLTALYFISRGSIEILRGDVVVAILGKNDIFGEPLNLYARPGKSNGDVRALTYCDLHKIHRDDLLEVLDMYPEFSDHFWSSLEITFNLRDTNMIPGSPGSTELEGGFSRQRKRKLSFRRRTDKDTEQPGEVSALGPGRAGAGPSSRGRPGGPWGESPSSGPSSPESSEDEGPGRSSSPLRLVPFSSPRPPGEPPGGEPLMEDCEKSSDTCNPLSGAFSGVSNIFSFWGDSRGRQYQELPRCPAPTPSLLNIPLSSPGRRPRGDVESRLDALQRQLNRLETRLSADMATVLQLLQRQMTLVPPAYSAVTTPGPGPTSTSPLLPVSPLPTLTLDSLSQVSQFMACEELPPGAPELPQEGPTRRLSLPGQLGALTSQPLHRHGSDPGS

In the case of C[C@@H](CO)NC(=O)c1cc(-c2ccc(Cl)cc2)nn(-c2cnn(C)c2)c1=O [BAY964], the toxicological findings ([1]; 100 mg/kg, 14 days) is reported as “MCHC ↓, TG ↓, liver, spleen”, the exposure multiple ([1]; 100 mg/kg) is reported as 1.9 × and the toxicological findings ([1]; 300 mg/kg, 14 days) is reported as “liver, spleen; hematological changes”. For the same molecule, the exposure multiple ([1]; 300 mg/kg) was 3.6 ×, the toxicological findings ([1]; 1000 mg/kg, 14 days) was “gastrointestinal, liver, spleen, kidney lesions” and the exposure multiple ([1]; 1000 mg/kg) was 7.0 ×. For the same molecule, the Target organ ([1]; 100-1000 mg/kg, 14 days) was “liver, spleen, gastrointestinal tract, and kidney; also recorded: Liver, spleen, GI tract, kidney” and the IC50 [2] was greater than 10 µM.
